Experimental findings from the EternaBench riboswitch data are described below.

In this data set the test system is MS2 coat protein. The experiment in a line: apparent Kd, MS2 coat protein; higher = weaker binding; RNA-MaP array; FMN 200 µM where present. In short, it runs like this: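 On Illumina sequencing-chip clusters, designs were transcribed by stalled E. coli RNA polymerase and titrated with SNAP-549-labelled MS2 coat protein (0.7 or 1.5 nM, doubling to 3 µM), without and then with constant ligand, in 100 mM Tris-HCl pH 7.5, 80 mM KCl, 4 mM MgCl2, BSA, DTT, yeast tRNA and Tween-20. Apparent Kd is the median of filtered per-cluster curve fits to green signal normalised to red-channel RNA signal and control-cluster median Fmax.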

Setting [1] is: designed as: ON switch for flavin mononucleotide, no ligand.
Setting [2] is: ligand present: flavin mononucleotide, designed as: ON switch for flavin mononucleotide.
The mark [3] stands for this setting: designed as: OFF switch for flavin mononucleotide, no ligand.
The mark [4] stands for this setting: ligand present: flavin mononucleotide, designed as: OFF switch for flavin mononucleotide.

For “UCGUUUAUACAAGGAUAUCAAUUUUAGCUUAAUUCAACAUGAGGAUCACCCAUGUAACUAUGGAGUGAGAAGGUGUAAUGGCUU”, the apparent Kd (commonly a dissociation constant that holds for the conditions of the assay) was determined as 522 nM under setting [1] and 222 nM under setting [2].

As for “AUCAGCUCGUCAGGAUAUACGUCACUGCGUCAGCAGUGUGCUAAGAUCACAUGAGGAUCACCCAUGUAGAAGGGACGAGCUGAU”, the “apparent Kd” value is, setting by setting: under setting [3], 5.83 nM; under setting [4], 22.1 nM.

As for “UAUUCAUUCAGAGGAUAUUGUUUAUCUCUAUUUCAAGAAGGCUGAUUUUACUACUUACUUAUGAAACAUGAGGAUCACCCAUGU”, the “apparent Kd” value under setting [1] amounted to 25.6 nM and the “apparent Kd” value under setting [2] came out at 17.5 nM.

Consider “GGGUACAUCGGAGGAUAUCAUGUAAAUACAUGAGGAUCACCCAUGUCGAUGGAGACAUCGGAGAUUGAGAAGGCUGAUGUACCG”, for which the “apparent Kd” value reads like this: under setting [1], 188 nM; under setting [2], 9.18 nM.

“CAGCGAUAGCUGAAUGGUACAUGGGAGGAUAUGGGAAGAUACAUGAGGAUCACCCAUGUUAAAUACUAGAAGGCCCAUGUACCU”: the “apparent Kd” value reads like this: under setting [1], 14.9 nM; under setting [2], 5.45 nM.

In the case of “AAUAAACAUGAGGAUCACCCAUGUAAAUGGGUACAAGGAUAUGCGAAAAGAAACAAAGAAGCAGAAGGUGUAAAGA”, the “apparent Kd” value is 836 nM under setting [1] and 1040 nM under setting [2].

Regarding “CCACGGUAUGUAGGAUAUGCAUAGCAUUGCUAAAAAGAAGGACAUGAGGAUCACCCAUGUAUGUAUUCCAUACUAAUCCCGUGC”, the “apparent Kd” value by setting is: under setting [3], 8.98 nM; under setting [4], 8.06 nM.

In the case of “GGGUGACAUGAGGAUCACCCAUGUCAGGAUAUGGGUUUGGGCCCGAAAGGGCCCGGGCCCAGAAGGGACUGCCC”, the “apparent Kd” value is, setting by setting: under setting [3], 50.9 nM; under setting [4], 96.4 nM.

Take “AAGUCUGGACGAGGAUAUCAGUUGUAUCUGGCAUCAACAUGAGGAUCACCCAUGUUGCAAUAGGGUGAGAAGGCGUUUGGGCAA”: the “apparent Kd” value is, setting by setting: under setting [1], 278 nM; under setting [2], 29.7 nM.

In the case of “ACGAGCAAGAUUAUUAUGAAUAAACAUGAGGAUCACCCAUGUAAGGAUAUGCAGUGGAAUACACUGCAGAAGGUACAUAGCUCG”, the “apparent Kd” value stood at 11.3 nM under setting [3] and 44.2 nM under setting [4].

Turning to “GUCAGCUCGUAAGGAUAUACAACACUGCUUCGGCAGUGUAUUAAGAUCACAUGAGGAUCACCCAUGUAGAAGGCACGAGCUGAU”, the “apparent Kd” value under setting [3] was determined as 7.06 nM and the “apparent Kd” value under setting [4] came out at 18.9 nM.

As for “GGUACUCAGAGAGUACCAAUACGAACAUGAGGAUCACCCAUGUAGGAUAUGCUACUCAAAGAGUAGCAGAAGGACAUGUGCCUA”, the “apparent Kd” value under setting [3] stood at 14.9 nM and the “apparent Kd” value under setting [4] is 101 nM.

As to “GUUGUUCGAGGAUAUACAUGAGGAUCACCCAUGUGUGUUGUGGGCGACGUUCGUUUAUGUAGAAGGCGAGCGGC”, the “apparent Kd” value by setting is: under setting [3], 63.3 nM; under setting [4], 92.1 nM.

In the case of “UUUUUAUAUGAAGGAUAUACUUAACAUGAGGAUCACCCAUGUGGUGUUGUGAGUGAGUGAGUUUAGUAGAAGGUCAAUUCUUUU”, the “apparent Kd” value is, setting by setting: under setting [3], 236 nM; under setting [4], 205 nM.

With “GGGUUCAUGUAAGGAUAUGUAUUGUUAAUCGGAGCAGAAGGUACAUGAGGAUCACCCAUGUCAACCUAGAGCAGGGCUUUUUAG”, the “apparent Kd” value runs as follows: under setting [3], 27 nM; under setting [4], 110 nM.

Turning to “CAAGGCUUCACAGGAUAUAUUGAUGACAUGAGGAUCACCCAUGUACCGGCAGUAGAAGGGUGAACGCUCGUGGCCACGUGCGUG”, the “apparent Kd” value under setting [1] is 130 nM and the “apparent Kd” value under setting [2] is 35.6 nM.

On to “UGUUAAAUUGAUCCUGCAAGUACAUGAGGAUCACCCAUGUGCUAGGAUAUCGCGCAGCUAAAGACCGAGAAGGAGCACAAUGUA”, for which the “apparent Kd” value is 39.2 nM under setting [3] and 97.7 nM under setting [4].

Turning to “AUCAGCUUGACAGGAUAUGCAUGUCAGCGAAAGCUGACAAUCUUAAUAACAUGAGGAUCACCCAUGUAGAAGGGUCGAGCUGAU”, the “apparent Kd” value under setting [3] was 17.1 nM and the “apparent Kd” value under setting [4] is 20.3 nM.

Take “GCUGACGAUGUAGGAUAUCUCGACGAUAAGUCGAGAGAAGGACAUGAGGAUCACCCAUGUAAACUCGCGUCAGCGAGGAAACUC”: the “apparent Kd” value under setting [3] is 17.9 nM and the “apparent Kd” value under setting [4] is 20.1 nM.

In the case of “UGGACCGAGCUAUCGGUUGACUCGAAGGAUAUGACAUGAGGAUCACCCAUGUGGGAUCUAAAUUGUCAGAAGGUUGGUUCUGGG”, the “apparent Kd” value runs as follows: under setting [3], 367 nM; under setting [4], 140 nM.
